Measurements as given in ChEMBL document CHEMBL1122734, “A novel peptide delivery system involving peptidase activated prodrugs as antimicrobial agents. Synthesis and biological activity of peptidyl derivatives of 5-fluorouracil” (J Med Chem, 1984).
Converted amounts (≈) assume the structure as drawn.

Tests used:
Candida albicans [1] = test: Compound is evaluated for disk diffusion assay of the activity against Candida albicans B-311 at 1.5 ug/disk; type: functional
In short: (§1)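 Cells grown 7 h at 37 °C in trypticase soy broth with shaking at 250 rpm. 1 mL of culture was seeded into 1 L of yeast carbon base agar with lysine 200 µg/mL, and 15 mL was poured per plate. Peptides in water were loaded onto 6.35-mm paper disks. Plates were incubated 24 h at 37 °C and inhibition zones read.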

Candida albicans [2] = test: Compound is evaluated for disk diffusion assay of the activity against Candida albicans B-311 at 6.0 ug/disk; type: functional; in short: as §1
Candida albicans [3] = test: Compound is evaluated for minimum inhibitory concentrations against Candida albicans strain B311; type: functional
In short: (§2)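 Twofold broth dilution in yeast carbon base medium with lysine 200 µg/mL. Final inoculum was approximately 10^4-10^5 cfu/mL, incubated overnight at 37 °C. MIC was taken as the lowest concentration giving complete growth inhibition.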

Candida albicans [4] = test: Compound is evaluated for disk diffusion assay of the activity against Candida albicans B-311 at 25.0 ug/disk; type: functional; in short: as §1
Candida albicans [5] = test: Compound is evaluated for minimum inhibitory concentrations against Candida albicans strain 3153A; type: functional; in short: as §2
Candida albicans [6] = test: Compound is evaluated for disk diffusion assay of the activity against Candida albicans B-311 at 3.0 ug/disk; type: functional; in short: as §1
Candida albicans [7] = test: Compound is evaluated for disk diffusion assay of the activity against Candida albicans B-311 at […]; type: functional
Candida albicans [8] = test: Compound is evaluated for minimum inhibitory concentrations against Candida albicans strain BC759; type: functional; in short: as §2
Escherichia coli [9] = test: 2 mg/disk of dialanine was codisked on the compound and evaluated for antagonistic activity against Escherichia coli M2626,at 1.5 ug/disk; type: functional
In short: (§3)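 Disk diffusion on E. coli seeded agar plates. Culture grown in trypticase soy broth for 7 h at 37 °C with shaking at 250 rpm, then 1 mL per litre of agar medium; plates made as for C. albicans but with M-9 medium. Peptide in water absorbed onto 6.35-mm paper disks. Antagonism tested by placing a second disk with noninhibitory di- or tripeptide over the test disk. Plates incubated 24 h at 37 °C; inhibition zones read.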

Escherichia coli [10] = test: 2 mg/disk of dialanine was codisked on the compound and evaluated for antagonistic activity against Escherichia coli M2626,at 3.0 ug/disk; type: functional; in short: as §3
Escherichia coli [11] = test: Compound is evaluated for antagonistic activity against Escherichia coli M2626 at 25.0 ug/disk; type: functional; in short: as §3
Escherichia coli [12] = test: Compound is evaluated for antagonistic activity against Escherichia coli M2626 at 6.0 ug/disk; type: functional; in short: as §3
Escherichia coli [13] = test: Compound is evaluated for antagonistic activity against Escherichia coli M2626 at 3.0 ug/disk; type: functional; in short: as §3
Escherichia coli [14] = test: 2 mg/disk of dialanine was codisked on the compound and evaluated for antagonistic activity against Escherichia coli M2626,at […]; type: functional
Escherichia coli [15] = test: Compound is evaluated for antagonistic activity against Escherichia coli M2626 at 1.5 ug/disk; type: functional; in short: as §3
Escherichia coli [16] = test: Compound is evaluated for antagonistic activity against Escherichia coli M2626 at […]; type: functional
Escherichia coli [17] = test: 2 mg/disk of dialanine was codisked on the compound and evaluated for antagonistic activity against Escherichia coli M2626,at 6.0 ug/disk; type: functional; in short: as §3
Mus musculus [18] = organism: Mus musculus; test: Stability in mouse serum at the time of 0.5 hours, stability was measured by in the form of percent Fluoro uracil; type: ADME
In short: (§4)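 A 1:1 mixture of the L,L and L,D peptide diastereomers was added as powder to undiluted serum at 0.5 mg/mL and held at 37 °C. Samples were taken at time points, filtered through glass fiber, and analysed by reversed-phase (RP-18) HPLC. Values are the increase in percent free 5-FU.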

[19] = Stability in water (H20) at the time of zero(0) hours, stability was measured by in the form of percent Fluoro uracil; type: physicochemical; details: buffer
In short: (§5)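 A 1:1 mixture of the L,L and L,D peptide diastereomers was added at 0.5 mg/mL to distilled water and kept at 23 °C. Samples were taken over time, filtered through glass fiber, and analysed by RP-18 HPLC. Values are the percent free 5-FU formed.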

Mus musculus [20] = organism: Mus musculus; test: Stability in mouse serum at the time of 2.5 hours, stability was measured by in the form of percent Fluoro uracil; type: ADME; in short: as §4
Homo sapiens [21] = organism: Homo sapiens; test: Stability in human serum at the time of 5 hours, stability was measured by in the form of percent Fluoro uracil; type: ADME; in short: as §4
Mus musculus [22] = organism: Mus musculus; test: Stability in mouse serum at the time of 5 hours, stability was measured by in the form of percent Fluoro uracil; type: ADME; in short: as §4
Homo sapiens [23] = organism: Homo sapiens; test: Stability in human serum at the time of 24 hours, stability was measured by in the form of percent Fluoro uracil; type: ADME; in short: as §4
Homo sapiens [24] = organism: Homo sapiens; test: Stability in human serum at the time of 50 hours, stability was measured by in the form of percent Fluoro uracil; type: ADME; in short: as §4
Homo sapiens [25] = organism: Homo sapiens; test: Stability in human serum at the time of 0.5 hours, stability was measured by in the form of percent Fluoro uracil; type: ADME; in short: as §4
[26] = Stability in water (H20) at the time of 240 hours, stability was measured by in the form of percent Fluoro uracil; type: physicochemical; details: buffer; in short: as §5
Mus musculus [27] = organism: Mus musculus; test: Stability in mouse serum at the time of 24 hours, stability was measured by in the form of percent Fluoro uracil; type: ADME; in short: as §4
Mus musculus [28] = organism: Mus musculus; test: Stability in mouse serum at the time of zero(0) hours, stability was measured by in the form of percent Fluoro uracil; type: ADME; in short: as §4
Homo sapiens [29] = organism: Homo sapiens; test: Stability in human serum at the time of 1.5 hours, stability was measured by in the form of percent Fluoro uracil; type: ADME; in short: as §4
Homo sapiens [30] = organism: Homo sapiens; test: Stability in human serum at the time of zero(0) hours, stability was measured by in the form of percent Fluoro uracil; type: ADME; in short: as §4
Mus musculus [31] = organism: Mus musculus; test: Stability in mouse serum at the time of 1.5 hours, stability was measured by in the form of percent Fluoro uracil; type: ADME; in short: as §4
[32] = Candida albicans, read-out: MIC

SMILES	Activity (Candida albicans [1])	Activity (Candida albicans [2])	MIC (Candida albicans [3]) [µg/mL]	Activity (Candida albicans [4])	MIC (Candida albicans [5]) [µg/mL]	Activity (Candida albicans [6])	Activity (Candida albicans [7])	MIC (Candida albicans [8]) [µg/mL]	Zone size (Escherichia coli [9]) [mm]	Zone size (Escherichia coli [10]) [mm]	Zone size (Escherichia coli [11]) [mm]	MIC (Candida albicans [3]; [32]) [µg/mL]	Zone size (Escherichia coli [12]) [mm]	MIC (Candida albicans [5]; [32]) [µg/mL]	Zone size (Escherichia coli [13]) [mm]	Zone size (Escherichia coli [14]) [mm]	MIC (Candida albicans [8]; [32]) [µg/mL]	Zone size (Escherichia coli [15]) [mm]	Zone size (Escherichia coli [16]) [mm]	Zone size (Escherichia coli [17]) [mm]	also measured
C[C@H](N)C(=O)N[C@@H](C(=O)O)n1cc(F)c(=O)[nH]c1=O (stereo in doubt; 8b(L,D))	0	0	>100	0	>100	0	0	>100	–	–	–	–	–	–	–	–	–	–	–	–	–
O=c1[nH]cc(F)c(=O)[nH]1 [FLUOROURACIL]	22	30	–	44	–	30	40	–	33	38	46	4 (≈ 30.8 µM)	40	1 (≈ 7.69 µM)	38	41	1 (≈ 7.69 µM)	33	41	40	–
C[C@H](N)C(=O)N[C@@H](C(=O)O)n1cc(F)c(=O)[nH]c1=O (stereo in doubt; 8a(L,L))	16	22	12.5 (≈ 45.6 µM)	30	12.5 (≈ 45.6 µM)	20	26	1.6 (≈ 5.83 µM)	–	–	–	–	–	–	–	–	–	–	–	–	–
C[C@H](N)C(=O)NC(C(=O)O)n1cc(F)c(=O)[nH]c1=O (some centres undefined)	–	–	–	–	–	–	–	–	0	0	31	25 (≈ 91.2 µM)	27	25 (≈ 91.2 µM)	25	0	6.3 (≈ 23 µM)	22	26	0	Serum stability (Mus musculus [18]): 12; Serum stability [19]: 0; Serum stability (Mus musculus [20]): 36; Serum stability (Homo sapiens [21]): 15; Serum stability (Mus musculus [22]): 43; Serum stability (Homo sapiens [23]): 16; Serum stability (Homo sapiens [24]): 25; Serum stability (Homo sapiens [25]): 3; Serum stability [26]: 9; Serum stability (Mus musculus [27]): 53; Serum stability (Mus musculus [28]): 0; Serum stability (Homo sapiens [29]): 7; Serum stability (Homo sapiens [30]): 0; Serum stability (Mus musculus [31]): 27
